Compound activity as filed in PubChem BioAssay.
PG9 binder – small molecules binding HIV-1 gp120 antibody PG9; TR-FRET gp120-PG9 antibody binding; inhibition, % at 6.7 µM; 0.43% of 360,000 active; in the data active means inhibition above about 8.5%
NR2E3 ag-1 – activates human photoreceptor nuclear receptor NR2E3; AID 2300; 0.12% of 320,000 active; GST-NR2E3/biotin-RetCOR TR-FRET, 1536-well; inhibition of corepressor binding, % at 4.78 µM;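 active means percent inhibition above the cutoff of mean plus 3 SD of all tested compounds, set per screening campaign, cut at about 20% in these data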;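 further: 0% = DMSO wells and 100% = biotin wells as full block of FRET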
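Material: NR2E3–RetCOR corepressor complex / Incubation: Compound–protein incubation for 5 h at 4 °C / Dosing: compound at 4.8 µM, single dose / Detection: time-resolved FRET / Benchmarks: high control biotin, low control 0.6% DMSO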
Rev-erbA mod – modulates human Rev-erb alpha binding to DNA. Rev-erbα–FITC-DNA binding, fluorescence polarization, 90 min. 0.79% of 370,000 active. activity, % at 10 µM. P20393;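 active means activity above about 14%, limit read from the data; passing the limit was not always enough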;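 further: 0% = DMSO wells with 35 nM protein and 100% = DMSO wells with 750 nM protein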
Target sequence (P20393 whole entry, looked up): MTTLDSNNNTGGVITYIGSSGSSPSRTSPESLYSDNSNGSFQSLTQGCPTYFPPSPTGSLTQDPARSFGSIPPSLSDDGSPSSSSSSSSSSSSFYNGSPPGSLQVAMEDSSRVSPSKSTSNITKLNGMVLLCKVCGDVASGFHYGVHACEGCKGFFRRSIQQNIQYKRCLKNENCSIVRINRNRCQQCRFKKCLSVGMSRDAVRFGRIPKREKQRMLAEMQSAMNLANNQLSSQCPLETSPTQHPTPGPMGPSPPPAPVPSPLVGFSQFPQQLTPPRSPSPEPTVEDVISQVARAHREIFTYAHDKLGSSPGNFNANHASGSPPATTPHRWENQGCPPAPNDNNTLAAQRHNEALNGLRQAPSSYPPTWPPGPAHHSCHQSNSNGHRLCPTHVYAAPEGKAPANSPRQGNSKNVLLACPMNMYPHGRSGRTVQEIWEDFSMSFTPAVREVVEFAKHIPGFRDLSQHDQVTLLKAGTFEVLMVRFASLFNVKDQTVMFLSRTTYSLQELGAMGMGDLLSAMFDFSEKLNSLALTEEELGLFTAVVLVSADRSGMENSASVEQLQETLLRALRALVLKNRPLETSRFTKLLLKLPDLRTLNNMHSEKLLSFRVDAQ
NR2E3 ag-2 – activates human NR2E3 receptor. Q9Y5X4. CHO-S Gal4-NCOR/VP16-NR2E3 two-hybrid, luciferase. inhibition of corepressor binding, % at 3.98 µM. 0.35% of 360,000 active. AID 602229;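 active means inhibition above the mean of all tested compounds plus 3 SD, cut at about 70% in these data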;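 further: 0% = DMSO with NR2E3 transfected cells and 100% = cells lacking NR2E3 construct; higher means lower luciferase signal from less NR2E3 corepressor binding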
NR2E3 ag confirm – confirmation of human NR2E3 agonists; 51% of 2,300 active; inhibition, % at 3.98 µM; CHO-S mammalian two-hybrid NR2E3-NCOR, luciferase luminescence; shares compounds with NR2E3 ag-2;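 active means average inhibition above a cutoff equal to the mean inhibition of all tested compounds plus one SD, cut at about 70% in these data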;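 further: 0% = DMSO in NR2E3 cells and 100% = DMSO in cells lacking NR2E3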
VP16 counter – GAL4-VP16 reporter inhibition in NR2E3 agonist counterscreen. shares compounds with NR2E3 ag-2. 29% of 2,300 active. inhibition, % at 3.98 µM. CHO-S GAL4-VP16 luciferase reporter, luminescence;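 active means mean inhibition above a cutoff equal to the average over all tested compounds plus one standard deviation, cut at about 70% in these data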;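 further: luciferase from a UAS reporter driven by GAL4-VP16 transactivation; 0% = DMSO with VP16-transfected cells and 100% = DMSO with cells lacking VP16; higher means less reporter light so more repression of VP16 activity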
PG9 bind confirm – confirmation of small molecules binding HIV-1 gp120 antibody PG9. shares compounds with PG9 binder. TR-FRET PG9 antibody binding, biochemical. 90% of 1,500 active. inhibition, % at 6.7 µM; in the data active means inhibition above about 9%
PGV04 Ab binding – counter-screen for PG9 binders: binding control antibody PGV04. 95% of 1,500 active. inhibition, % at 6.7 µM. shares compounds with PG9 binder. TR-FRET PGV04 antibody-gp120 binding, biochemical; in the data active means inhibition above about 9.5%
NR1D1 mod conf – Rev-erb alpha (human) modulation, hit confirmation; Rev-erb alpha FITC-DNA binding, fluorescence polarization, 90 min; AID 1259319; activation, % at 25 µM; 61% of 3,000 active; shares compounds with Rev-erbA mod;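 active means activation at or above a set limit, or at least 3 SD above the negative control mean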;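 further: 0% = 35 nM protein with DMSO and 100% = 750 nM protein high control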
RORg DNA counter – RORgamma DNA-binding activity, dose-response counter-screen; 8% of 910 active; IC50, µM; AID 1259320; shares compounds with Rev-erbA mod; purified RORgamma protein-FITC-DNA binding, fluorescence polarization;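 active means Compounds whose fitted half-maximal concentration for disrupting protein-DNA binding is below 10 micromolar; the record names Rev-erb in its text, so the target is in doubt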
An asterisk follows results filed as active; i = inactive; x = no result shown. Compounds with a hit are over-represented: about 1.4% of the library has one in this group of screens.

SMILES	PG9 binder	NR2E3 ag-1	Rev-erbA mod	NR2E3 ag-2	NR2E3 ag confirm	VP16 counter	NR1D1 mod conf	others
COc1cc2c(cc1OC)-c1c3c(cc4c1[C@@H](C2)N(C)CC4)OCO3	-8.1	-1.1	15.4*	-54.6	x	x	-3.4
CCCC(C)CC1(CCO)C(=O)NC(=S)NC1=O (stereo not given)	0.3	x	-1.4	-27.8	x	x	x
CCOC(=O)c1sc(N=Nc2c(O)[nH]c(=O)[nH]c2=O)c(C(=O)OCC)c1C	x	3.4	x	x	x	x	x
CCN(CC)c1ccc(C=C2C(=O)N(C)C(=S)N(C)C2=O)o1	-3.2	-2.3	34.5*	-0.6	x	x	15.2
Cc1c(N=Nc2c(O)[nH]c(=S)[nH]c2=O)c(=O)n(-c2ccccc2)n1C	-8.7	-4.4	1.3	-13.5	x	x	x
COc1cc2c(cc1OC)C1C(=O)c3ccc4c(c3OC1CO2)CC(C(C)C)O4 (stereo not given)	1.2	x	7.7	102.3*	96.2*	94.3*	x
O=C(COc1ccc(Cl)cc1)NCCc1cnc[nH]1	-2.8	x	-4.2	-19.7	x	x	x
N=c1c[n+](C2CCCCC2)[n-]o1	0.8	1.8	3.4	-1.9	x	x	x
COC(=O)C12OCC34C(CC5C(C)=C(O)C(=O)CC5(C)C3C(O)C1O)OC(=O)C(OC(=O)/C=C(\C)C(C)C)C24 (stereo not given)	-0.8	x	5.5	103.0*	99.7*	100.0*	x
CN1C(=O)C(=Cc2ccc(SC3CCCCC3)o2)C(=O)N(C)C1=O	-2.2	-1.8	-4.3	-33.6	x	x	x
Cc1ccc(/C=C2\C(=O)NC(=S)N(c3ccc(F)cc3)C2=O)o1	2.0	x	0.7	3.5	x	x	x
CCOC(=O)CNC(=O)N1Cc2cc(-c3cccc(F)c3)ccc2-n2nncc2C1	1.0	x	6.9	-3.2	x	x	x
Cc1ccsc1C(=O)C1CCCN(Cc2ccc(-n3cccn3)cc2)C1 (stereo not given)	-0.8	-0.4	-1.6	-8.0	x	x	x
CN1C(=O)C(=Cc2ccc(N3CCCCC3)o2)C(=O)N(C)C1=S	-3.9	-3.8	40.4*	-51.4	x	x	47.2*	RORg DNA counter=>40
Cn1c(O)c(/C=C2\C=Nc3ccccc32)c(=O)n(C)c1=O	18.3*	3.8	4.3	-18.4	x	x	x	PG9 bind confirm=13.4*;PGV04 Ab binding=28.0*
CCOc1ccc2nc(N=Nc3c(O)[nH]c(=O)[nH]c3=O)sc2c1	-6.8	-1.5	25.4*	-1.1	x	x	15.9
CCOc1ccc2nc(N=Nc3c(O)[nH]c(=S)[nH]c3=O)sc2c1	-5.1	-1.4	24.6*	-30.9	x	x	36.2*	RORg DNA counter=i
COc1cc2c(cc1OC)[C@@H]1C(=O)c3ccc4c(c3O[C@@H]1CO2)C[C@H](C(C)C)O4	-0.8	0.2	-1.1	96.0*	99.8*	92.7*	x
CCN(CC)c1ccc(/C=C2\C(=O)NC(=S)N(C)C2=O)o1	-10.3	-4.3	57.0*	-115.4	x	x	62.4*	RORg DNA counter=>40
CCOc1cccc(CNCCc2c(C)[nH]c3ccc(OC(F)(F)F)cc23)c1O	-0.7	2.3	5.0	97.5*	89.7*	70.5	x
CN1Cc2c(c(C#N)c(N)n(C)c2=S)CC1(C)C	x	1.8	x	-22.9	x	x	x
C[C@H]1CCC/C=C/[C@@H]2C[C@H](O)C[C@H]2[C@H](O)/C=C/C(=O)O1	-0.9	4.6	-1.8	95.2*	98.8*	64.5	x
CC[C@@H](O)C[C@H]1CCC[C@@]2(C[C@@H]3OC(=O)/C=C/[C@@](C)(O)[C@@H](O)[C@H](C)[C@@H](O)[C@H](OC4CCC(N(C)C)C(C)O4)[C@@H](O)[C@](C)(O)CCCCC/C=C/[C@@H]4CC(C)(C)O[C@@]4(O)C[C@H](O2)[C@H]3C)O1 (stereo not given in full)	-3.5	x	-5.7	89.3*	96.9*	87.1*	x
